Assay results published in paper PMC3728914 (ACS medicinal chemistry letters, 2013).
Blank lines part the entries; values can stand above or below the compound they belong to.

Experiments:
[1] = test system: DNA-binding domain of RPA; conditions: in vitro; cited from earlier work
RPA70N [2] = biological target: T1, RPA70N (Homo sapiens, UniProt P27694); experiment: Fluorescence polarization anisotropy; type: binding; conditions: for ligand efficiency: from FPA Kd
Procedure, shortened: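 Displacement of a FITC-labelled ATRIP-derived peptide from RPA70N was read as fluorescence polarization anisotropy. Compounds were titrated to give dose-dependent anisotropy changes, from which IC50 was determined. Kd was calculated from IC50 with the Cheng–Prusoff equation and reported as the average of n = 2.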

RPA70N-p53 = conditions: cited from earlier work
RPA70N-Rad9 = conditions: cited from earlier work
RPA70N [3] = biological target: T1, RPA70N; experiment: NMR; type: binding; conditions: initial fragment hits
[4] = biological target: full length heterotrimeric RPA (Homo sapiens, UniProt P27694); experiment: Electrophoresis mobility shift assay; type: binding; conditions: EMSA, concentrations up to 100 μM

- inhibition of the RPA70N-ATRIP interaction (RPA70N [2]; FPA assay): did not inhibit
SMILES: CCOc1ccc2cc(C3CN(C(=O)CCC(=O)O)N=C3c3ccc(Br)cc3)c(Cl)nc2c1 (centres unmarked) [Compound 1, reference compound]
- disruption of RPA interaction with DNA [1]: disrupts its interaction with DNA

SMILES: CC(C)C1=C[C@]23CC[C@@H]4[C@](C)(CCC[C@@]4(C)C(=O)O)[C@H]2C[C@@H]1[C@@H](C(=O)O)[C@@H]3C(=O)O [Compound 2, fumaropimaric acid]
- disruption of RPA70N-p53 interaction (RPA70N-p53): disrupt both RPA70N-Rad9 and RPA70N-p53 interactions
- disruption of RPA70N-Rad9 interaction (RPA70N-Rad9): disrupt both RPA70N-Rad9 and RPA70N-p53 interactions

SMILES: O=C(O)c1sc2cc(Cl)ccc2c1Cl [Compound 3]
- ligand efficiency (LE) (RPA70N [3]): 0.32

- ligand efficiency (LE) (RPA70N [3]): 0.32
SMILES: Clc1ccc(-c2nnn[nH]2)cc1 [Compound 4]

- ligand efficiency (RPA70N [2]): 0.22
SMILES: O=C(O)c1sc2cc(-n3c(S)nnc3-c3ccccc3)ccc2c1Cl [Compound 5]

- ligand efficiency (RPA70N [2]): 0.17
SMILES: O=C(O)c1cc2ccc(-n3c(S)nnc3-c3cccc(Oc4ccccc4)c3)cc2s1 [Compound 13e]

- ligand efficiency (RPA70N [2]): 0.18
SMILES: O=C(O)c1sc2cc(-n3c(S)nnc3-c3cccc(Oc4ccccc4)c3)ccc2c1Cl [Compound 14d]

SMILES: O=C(O)c1sc2cc(-n3c(S)nnc3-c3ccc(Br)c(Cl)c3)ccc2c1Cl [Compound 14n]
- disruption of RPA-ssDNA interactions [4]: Neither 14q nor 14n showed evidence of disrupting RPA-ssDNA interactions

SMILES: O=C(O)c1sc2cc(-n3c(S)nnc3-c3ccc(Cl)c(Cl)c3)ccc2c1Cl [Compound 14q]
- disruption of RPA-ssDNA interactions [4]: Neither 14q nor 14n showed evidence of disrupting RPA-ssDNA interactions
